Measured values: ChEMBL document CHEMBL2429711, “[(11)C]MK-4232: The First Positron Emission Tomography Tracer for the Calcitonin Gene-Related Peptide Receptor” (ACS Med Chem Lett, 2013)

Tests used:
[1] = Drug uptake in iv dosed rhesus monkey white matter after 80 mins; type: ADME, organism-based, Macaca mulatta; conditions: in vivo
Method in brief: (§1)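 Anesthetized rhesus monkeys given [11C]-tracer i.v.; PET specific uptake value (SUV) read in cerebellum or white matter at 80 min postdose.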

[2] = Ratio of AUC in rhesus monkey CSF to AUC in rhesus monkey plasma; type: ADME, Macaca mulatta
Method in brief: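 Cisterna magna-ported rhesus monkeys dosed; CSF AUC divided by plasma AUC.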

[3] = tested on: CGRP receptor (Macaca mulatta); test: Ratio of drug uptake in iv dosed rhesus monkey cerebellum to drug uptake in iv dosed rhesus monkey white matter; conditions: in vivo
[4] = Drug uptake in iv dosed rhesus monkey cerebellum after 80 mins; type: ADME, organism-based, Macaca mulatta; conditions: in vivo; method in brief: as §1
[5] = target: T1, Calcitonin gene-related peptide type 1 receptor (Homo sapiens, UniProt O60894+Q16602); test: Displacement of [125I]-hCGRP from human CGRP receptor expressed in HEK293 cells; type: cell-based
T1 sequence (Q16602 whole entry, one chain of several): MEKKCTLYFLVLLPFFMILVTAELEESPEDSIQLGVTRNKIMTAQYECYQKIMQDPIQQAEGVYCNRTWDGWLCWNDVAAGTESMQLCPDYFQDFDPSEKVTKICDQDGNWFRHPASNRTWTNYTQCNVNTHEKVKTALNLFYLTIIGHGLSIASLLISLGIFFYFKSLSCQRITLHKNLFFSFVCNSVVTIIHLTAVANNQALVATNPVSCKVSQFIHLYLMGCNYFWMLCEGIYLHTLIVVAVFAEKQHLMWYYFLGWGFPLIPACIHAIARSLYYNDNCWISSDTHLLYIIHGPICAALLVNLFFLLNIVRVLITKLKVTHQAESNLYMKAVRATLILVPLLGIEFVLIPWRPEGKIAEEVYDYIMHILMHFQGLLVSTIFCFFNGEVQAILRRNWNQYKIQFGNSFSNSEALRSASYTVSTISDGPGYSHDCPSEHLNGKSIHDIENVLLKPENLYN
Method in brief: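 Ki for inhibition of 125I-hCGRP binding; membranes from HEK293 cells stably expressing human CLR/RAMP1; replicate number given per value.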

[6] = Fraction unbound in monkey plasma by equillibrium dialysis method; type: ADME, cell-free, Macaca mulatta; conditions: rhesus monkey
Method in brief: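 Plasma unbound fraction by equilibrium dialysis.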

[7] = Lipophilicity, log D of the compound at pH 7.0 by HPLC analysis; type: physicochemical; conditions: buffer
Method in brief: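 logD measured by HPLC at pH 7.0.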

MDR1 (ABCB1) = MDR1 (ABCB1) (Homo sapiens, UniProt P08183); test: Efflux ratio of human MDR1-mediated drug transport from basolateral to apical side over apical to basolateral side in pig LLC cells expressing human MDR1 at 5 uM; type: ADME, cell-based; conditions: LLC-PK1
Chain of MDR1 (ABCB1) (P08183 whole entry): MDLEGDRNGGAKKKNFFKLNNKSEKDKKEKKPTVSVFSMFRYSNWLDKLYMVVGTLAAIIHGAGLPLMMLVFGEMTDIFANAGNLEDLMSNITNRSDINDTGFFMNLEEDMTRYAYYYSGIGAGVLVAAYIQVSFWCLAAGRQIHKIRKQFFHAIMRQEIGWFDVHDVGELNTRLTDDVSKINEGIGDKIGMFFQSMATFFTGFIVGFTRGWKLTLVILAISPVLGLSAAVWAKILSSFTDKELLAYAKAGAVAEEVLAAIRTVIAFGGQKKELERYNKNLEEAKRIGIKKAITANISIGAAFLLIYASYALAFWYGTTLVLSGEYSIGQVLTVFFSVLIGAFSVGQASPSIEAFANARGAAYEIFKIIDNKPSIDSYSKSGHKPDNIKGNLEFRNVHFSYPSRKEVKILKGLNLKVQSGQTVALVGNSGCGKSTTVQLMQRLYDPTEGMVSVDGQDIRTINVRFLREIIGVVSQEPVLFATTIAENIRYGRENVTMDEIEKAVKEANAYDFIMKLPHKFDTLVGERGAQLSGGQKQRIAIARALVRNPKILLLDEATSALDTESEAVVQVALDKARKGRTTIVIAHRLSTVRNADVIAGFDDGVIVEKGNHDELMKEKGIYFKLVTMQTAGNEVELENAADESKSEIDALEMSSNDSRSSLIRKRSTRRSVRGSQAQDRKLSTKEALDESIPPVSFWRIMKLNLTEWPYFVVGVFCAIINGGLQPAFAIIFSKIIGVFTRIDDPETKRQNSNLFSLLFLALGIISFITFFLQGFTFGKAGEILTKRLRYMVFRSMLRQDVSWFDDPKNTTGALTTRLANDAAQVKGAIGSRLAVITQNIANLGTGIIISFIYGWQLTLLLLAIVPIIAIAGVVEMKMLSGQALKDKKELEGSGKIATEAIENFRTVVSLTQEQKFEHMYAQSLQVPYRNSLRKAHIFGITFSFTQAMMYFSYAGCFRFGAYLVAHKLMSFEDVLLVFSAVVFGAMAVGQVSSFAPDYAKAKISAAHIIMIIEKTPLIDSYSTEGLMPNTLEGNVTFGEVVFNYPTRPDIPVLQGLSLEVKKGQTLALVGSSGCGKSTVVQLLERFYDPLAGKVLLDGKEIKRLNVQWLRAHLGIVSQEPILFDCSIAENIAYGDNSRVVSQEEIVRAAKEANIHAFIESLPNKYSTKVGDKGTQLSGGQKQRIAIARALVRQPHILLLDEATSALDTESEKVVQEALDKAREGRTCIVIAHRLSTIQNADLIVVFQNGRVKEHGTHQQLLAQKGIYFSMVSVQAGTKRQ
Method in brief: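 P-gp transport ratio BA/AB in LLC-MDR1 cells, test compound at 5 μM.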

[8] = Fraction unbound in rhesus monkey CSF; type: ADME, Macaca mulatta, Cerebrospinal fluid
[9] = Apparent passive permeability across pig LLC-PK1 cells; type: ADME, cell-based, Sus scrofa
Method in brief: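 Permeability measured in control LLC-PK1 cells.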

[10] = target: Calcitonin gene-related peptide type 1 receptor (Homo sapiens) (UniProt Q16602); test: Ratio of Bmax to Ki for human CGRP receptor expressed in HEK293 cells; type: cell-based
Chain of Calcitonin gene-related peptide type 1 receptor (Homo sapiens) (Q16602 whole entry): as the sequence (Q16602 whole entry, one chain of several) above

Macaca mulatta = organism: Macaca mulatta; test: Binding affinity to rhesus monkey cerebellum CGRP receptor; type: tissue-based
[11] = Binding affinity to rhesus monkey CGRP receptor by radioligand binding assay; parameters: species or system Macaca mulatta
[12] = target: Calcitonin gene-related peptide type 1 receptor (Homo sapiens) (UniProt Q16602); test: Ratio of IC50 for CGRP receptor (unknown origin) to IC50 for CGRP receptor (unknown origin) in presence of human serum
[13] = target: T1, Calcitonin gene-related peptide type 1 receptor; test: Antagonist activity at CGRP receptor (unknown origin) by cell based cAMP assay in presence of human serum; type: functional
Method in brief: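 cAMP functional antagonism measured with 50% human serum added.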

[14] = target: T1, Calcitonin gene-related peptide type 1 receptor; test: Antagonist activity at CGRP receptor (unknown origin) by cell based cAMP assay; type: functional

SUV [1] | Ratio AUC [2] | Ratio [3] | SUV [4] | Ki [5] | fraction unbound [6] | logD [7] | efflux ratio at 5 µM (MDR1 (ABCB1)) | fraction unbound [8] | Papp [9] | Ratio [10] | Bmax (Macaca mulatta) | Ki [11] | Ratio IC50 [12] | IC50 [13] | IC50 [14] | SMILES
0.7 | 0.53% | 1.4 | 1 | 0.094 nM | 0.002 | 4.15 | – | – | – | – | – | – | – | – | – | CN1C[C@@](C)(c2cc(F)cc(F)c2)N(C/C=C/c2ccc3c(c2)C[C@@]2(C3)C(=O)Nc3ncccc32)C(=O)C12CCCC2
– | – | – | – | 0.11 nM | 0.333 | – | 20 | – | – | – | – | – | – | – | – | CC1(C)NC[C@@](C)(c2cc(F)cc(F)c2)N(CC(=O)Nc2ccc3c(c2)C[C@@]2(C3)C(=O)Nc3ncccc32)C1=O
– | 4.35% | – | – | 0.034 nM | 0.429 | – | 33 | 0.1 | – | – | – | – | – | – | – | CC1(C)NC[C@@H](c2cc(F)cc(F)c2)N(CC(=O)Nc2ccc3c(c2)C[C@@]2(C3)C(=O)Nc3ncccc32)C1=O
0.7 | – | 1.7 | 1.2 | 0.021 nM | 0.051 | 3.36 | 2 | – | 21 ×10⁻⁶ cm/s | – | – | – | – | – | – | CN1C[C@@](C)(c2cc(F)cc(F)c2)N(C/C=C/c2cnc3c(c2)C[C@@]2(C3)C(=O)Nc3ncccc32)C(=O)C12CCCC2
0.7 | 0.99% | 1.6 | 1.1 | 0.11 nM | 0.008 | 4.11 | – | – | – | – | – | – | – | – | – | CN1C[C@@](C)(c2cc(F)cc(F)c2)N(CC#Cc2ccc3c(c2)C[C@@]2(C3)C(=O)Nc3ncccc32)C(=O)C12CCCC2
– | 2.9% | – | – | – | – | 2.35 | 25 | – | 28 ×10⁻⁶ cm/s | > 1000 | 24 nM | – | – | – | – | O=C(CN1C(=O)C2(CCCC2)NC[C@H]1c1cc(F)cc(F)c1)Nc1ccc2c(c1)C[C@@]1(C2)C(=O)Nc2ncccc21 [MK3207]
0.6 | – | 1.7 | 1 | 0.045 nM | 0.061 | 3.16 | 1.8 | – | 23 ×10⁻⁶ cm/s | – | – | – | – | – | – | CN1C[C@@](C)(c2cc(F)cc(F)c2)N(CCCc2cnc3c(c2)C[C@@]2(C3)C(=O)Nc3ncccc32)C(=O)C12CCCC2
0.7 | 4.79% | 1.7 | 1.2 | 0.056 nM | 0.117 | – | 2.8 | 0.4 | 29 ×10⁻⁶ cm/s | – | – | – | – | – | – | CN1C[C@@](C)(c2cc(F)cc(F)c2)N(CC(=O)Nc2ccc3c(c2)C[C@@]2(C3)C(=O)Nc3ncccc32)C(=O)C1(C)C
0.5 | – | – | 0.7 | 0.022 nM | 0.205 | – | – | – | 27 ×10⁻⁶ cm/s | – | – | – | – | – | – | CN1C[C@@H](c2cc(F)cc(F)c2)N(CC(=O)Nc2ccc3c(c2)C[C@@]2(C3)C(=O)Nc3ncccc32)C(=O)C1(C)C
0.6 | – | 1.3 | 0.8 | 0.5 nM | 0.002 | 4.33 | – | – | – | – | – | – | – | – | – | CN1C[C@@](C)(c2cc(F)cc(F)c2)N(CCCc2ccc3c(c2)C[C@@]2(C3)C(=O)Nc3ncccc32)C(=O)C12CCCC2
– | 6.61% | – | – | – | – | – | 9.3 | – | – | – | – | – | – | – | – | C[C@@]1(c2cc(F)cc(F)c2)CNC2(CCCC2)C(=O)N1CC(=O)Nc1ccc2c(c1)C[C@@]1(C2)C(=O)Nc2ncccc21
0.9 | 3.12% | 2 | 1.7 | 0.046 nM | 0.043 | 3.39 | 1.7 | – | 25 ×10⁻⁶ cm/s | – | – | 0.033 nM | 4 | 0.39 nM | 0.097 nM | CN1C[C@@](C)(c2cc(F)cc(F)c2)N(CC(=O)Nc2ccc3c(c2)C[C@@]2(C3)C(=O)Nc3ncccc32)C(=O)C12CCCC2
– | 1.3% | – | – | – | 0.038 | – | 24 | – | – | – | – | – | – | – | – | O=C(N[C@@H]1CC[C@@H](c2cccc(F)c2F)CN(CC(F)(F)F)C1=O)N1CCC(n2c(=O)[nH]c3ncccc32)CC1 [TELCAGEPANT]
– | – | – | – | 0.017 nM | – | – | 14 | – | – | – | – | – | – | – | – | CN1C[C@@](C)(c2cc(F)cc(F)c2)N(CC(=O)Nc2cnc3c(c2)C[C@@]2(C3)C(=O)Nc3ncccc32)C(=O)C12CCCC2
0.7 | 2.64% | 1.9 | 1.3 | 0.019 nM | 0.031 | 3.41 | 1.5 | – | 17 ×10⁻⁶ cm/s | – | – | – | – | – | – | CN1C[C@@](C)(c2cc(F)cc(F)c2)N(CC#Cc2cnc3c(c2)C[C@@]2(C3)C(=O)Nc3ncccc32)C(=O)C12CCCC2
